WT yeast gro inh – growth inhibition of WT yeast, mitochondrial fusion screen; hit rate 2.1% among 190,000; AID 1362; inhibition, % at 10 µM; mitochondrial fusion phenotypic screen, WT strain; in the data active = inhibition above about 58%; tested in S. cerevisiae
EBV gp42 inh – blocks Epstein-Barr virus glycoprotein 42 binding; inhibition, % (tested at 21.74 µM); hit rate 0.42% among 220,000; Q1HVG2; Fluorescence polarization binding assay, mP read-out; AID 1085; in the data active = inhibition above about 50%
Target sequence (Q1HVG2 whole entry, looked up): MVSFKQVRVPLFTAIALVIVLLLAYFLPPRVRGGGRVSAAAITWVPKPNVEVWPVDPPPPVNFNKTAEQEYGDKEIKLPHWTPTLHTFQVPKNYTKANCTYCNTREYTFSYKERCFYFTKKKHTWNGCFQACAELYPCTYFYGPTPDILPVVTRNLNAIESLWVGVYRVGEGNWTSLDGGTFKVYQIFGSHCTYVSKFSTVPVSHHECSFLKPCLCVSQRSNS
NR3A LBD binder – modulates the human NR3A ligand-binding domain. NR3A LBD differential scanning fluorimetry, Tm shift; 0% = protein alone, 100% = glycine-bound protein. Tm shift relative to glycine control, % at 25 µM. hit rate 2.5% among 340,000. AID 1259313;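 active = melting temperature shift of at least 10% of the positive control shift, at one fixed dose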
MPTP block – blocks calcium-induced mitochondrial swelling; isolated mouse mitochondria, Ca2+ swelling absorbance, 30 min; inhibition, % at 10 µM; hit rate 1.4% among 360,000; AID 602449;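 active = inhibition of 50% or more, scaled per plate between neutral and stimulator controls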;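 note: 0% = DMSO wells given calcium and 100% = 1 mM EGTA wells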
TbMetRS inhib – Trypanosoma brucei MetRS inhibition; purified T. brucei MetRS, ATP depletion, Kinase-Glo luminescence; inhibition, % at 11.9 µM; hit rate 0.4% among 360,000; AID 624268;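 active = inhibition above a per-plate cutoff of the control wells' mean inhibition plus 3 SD, cut at about 5.5% in these data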;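 note: 0% = DMSO wells median and 100% = median of wells with control inhibitor compound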
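Test system – parasite MetRS enzyme · Reagent – substrates ATP, L-methionine and bulk Escherichia coli tRNA · Doses – 11.9 µM compound single dose, 0.9% DMSO · Times – 15 min enzyme-compound preincubation, 2 h reaction, 10 min detection, 25 °C · Signal – Kinase-Glo luminescence, ATP depletion format · Controls – DMSO-only wells as low control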
CHOP inhibitor – CHOP inhibition in unfolded protein response; CHO-K1 CHOP-promoter luciferase, tunicamycin-induced, 15-18 h; inhibition, % at 10 µM; hit rate 3.8% among 220,000; AID 2732;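 active = compounds that reduced the stress-induced luciferase reporter signal by more than about 70% of percent inhibition, limit read from the data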;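 note: 0% = tunicamycin plus vehicle and 100% = wells without tunicamycin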
Active calls of the source: *; . = no result shown. Rows were chosen to be rich in hits. Some 6.4% of all compounds tested hit in one or more screens of this group.

SMILES	WT yeast gro inh	EBV gp42 inh	NR3A LBD binder	MPTP block	TbMetRS inhib	CHOP inhibitor
C/C(=N\NC(=O)COc1ccccc1)c1cccs1	-10	-10	1	0	-1	-13
O=C(O)c1ccc(NC(=S)NCc2ccccc2)cc1	.	.	0	-1	0	.
CC(=O)C[C@@H](O)CC(=O)[C@@H]1OC(=O)[C@H](C)CCCCc2ccccc21	.	.	2	1	0	.
COc1ccc(-c2nnc3n(CCc4ccccc4)c(=O)c4ccccc4n23)c(OC)c1	98*	-9	-2	2	1	18
CC(=O)Nc1cccc2c1OCCO2	-8	-4	1	0	0	24
On1c(-c2ccc(Cl)cc2)nc2ccccc21	79*	-6	-3	-2	0	-11
O=C1CC(=O)N(CCc2ccccc2)C(=O)N1CCc1ccccc1	6	-19	-3	16	0	21
CCOc1ccc(CCNS(=O)(=O)c2c(C)n[nH]c2C)cc1OCC	-21	-27	-1	2	-1	-9
CCc1nnc(NC(=O)C2Cc3ccccc3CN2S(=O)(=O)c2ccc(C)cc2)s1 (stereo not drawn)	79*	-11	2	2	0	31
CCOc1ccccc1C(=O)NN1C(=O)C2CCCCC2C1=O (stereo not drawn)	-12	-8	23*	1	-1	-5
CC(=O)Nc1ccc(CCNC(=O)c2ccc3ccccc3c2O)cc1	.	.	24*	1	0	.
CCc1cc(C(=O)Nc2cc(S(=O)(=O)N3CCCCC3)ccc2N2CCN(C)CC2)sc1C	.	.	.	0	0	.
CC(=O)Nc1ccc(Nc2cc(C)nc3c(-c4ccccc4)cnn23)cc1	37	4	33*	2	0	21
Cn1c(SCC(=O)Nc2ccc3c(c2)oc2ccccc23)nnc1-c1ccccc1	23	-40	1	0	0	88*
Nn1c(SCC(=O)Nc2nnc(-c3ccccc3)o2)nnc1C1CC1	.	.	-1	0	0	.
COc1ccc(CN(C(=S)Nc2ccccc2)C2CC(=O)N(c3ccc(Cl)cc3)C2=O)cc1 (stereo not drawn)	2	12	24*	0	0	72*
COc1ccc(Cc2noc(CN(C)CC3CCN(Cc4ccccc4)CC3)n2)cc1OC	.	-5	3	10	-1	-19
CC(C)c1onc(C(=O)Nc2cccc(Cl)c2)c1[N+](=O)[O-]	-1	-2	20*	38	0	-4
CN(C)C(=S)N=c1ssc(=S)n1Cc1cccnc1	.	.	27*	-1	0	.
COc1cc(C(=O)NC23CC4CC(CC(C4)C2)C3)cc(OC)c1OC	.	.	1	0	0	.
CC12CCC(C(=O)N(Cc3ccccc3)Cc3ccccc3)(OC1=O)C2(C)C (stereo not drawn)	79*	18	3	1	-1	37
COc1cc2c(cc1NC(=O)COC(=O)[C@@H](NS(=O)(=O)c1cccc(Cl)c1)C(C)C)oc1ccccc12	14	-11	5	0	0	21
OCCCNc1ncnc2scc(-c3ccc(Cl)cc3)c12	.	.	-1	-1	0	.
Cc1ccccc1C(=O)NNc1ccc([N+](=O)[O-])cc1	17	-2	2	1	0	0
CCN=C1S/C(=C\c2ccc(O)c(OCC)c2)C(=O)N1CC	-5	-16	-1	0	0	42
SMILES	WT yeast gro inh	EBV gp42 inh	NR3A LBD binder	MPTP block	TbMetRS inhib	CHOP inhibitor
CC[C@]1(c2cccc(C)c2)C(=O)N(C(=O)OC)N1C(=O)OC	.	.	4	-2	0	.
Cc1nc(-c2ccncc2)sc1C(=O)Nc1ccc(Cl)cc1	-2	9	-4	-2	-1	8
Cc1ccc(/C=N/NC(=O)c2ccc(C(=O)N/N=C/c3ccc(C)s3)o2)s1	20	-18	28*	4	0	-25
CCOc1ccc(S(=O)(=O)N2CCC(C(=O)N3CCCCCC3)CC2)cc1Cl	.	.	13*	0	0	.
CCCC1C2CN(C(C)C)CC=C2C(C#N)=C(N)C1(C#N)C#N (stereo not drawn)	39	69*	1	1	-1	-6
COc1ccc(OCCCC(=O)NCc2ccco2)cc1	20	-3	1	-2	-1	24
CCC(=O)c1ccc(N2CCN(C(=O)c3cccc(F)c3)CC2)c(F)c1	-3	-2	-2	0	0	17
CCC(=O)Nc1ccc(C(=O)N/N=C/c2c(C)[nH]c3ccccc23)cc1	-6	-14	2	0	0	13
OC[C@@H]1[C@@H](c2ccc(Cl)cc2)C(c2ccccc2)=NN1c1ccccc1	.	.	24*	1	0	.
O=C(Nc1ccccc1)Nc1ccc(C(=O)N2CCCC2)cc1	62*	-4	-46	3	-3	13
Cc1nn(C)cc1CNC(=O)C1CCC(=O)N(CC2CCCCC2)C1 (stereo not drawn)	.	.	2	-1	-1	.
O=[N+]([O-])c1ccc(/C=N/NS(=O)(=O)c2ccc(Cl)cc2)o1	-15	-29	4	1	-1	-18
COc1cc2c(cc1NC(=S)Nc1cccc(C)c1)oc1ccccc12	19	-1	26*	1	-1	35
Nc1ccc(-c2cc(-c3cccc(N)c3)nc(-c3ccccc3)n2)cc1	-18	-9	22*	1	0	11
COC(=O)c1sccc1NC(=S)N1CCN(c2cc(C)ccc2C)CC1	77*	-7	-2	3	-1	7
Cc1ccc(NC(=S)NCc2cccs2)cc1	27	-9	0	0	-1	12
Cc1nc(-c2ccc(C(=O)Nc3ccc(F)cc3)cc2)cs1	10	-9	11*	2	0	19
CC(=O)Nc1ccc(C#Cc2ccc(NC(C)=O)cc2)cc1	-1	-16	29*	1	0	16
N#CCC(N)=C(C#N)C#N	-6	-2	-3	-1	0	13
CN(/N=C/c1cc(Cl)ccc1O)C1=NS(=O)(=O)c2ccccc21	.	.	12*	6	-1	.
